This is a sample that favours compounds with a hit; in the whole collection about 3.5% have one here.
MrgX1 PAM: positive allosteric modulators of MrgX1, primary screen, HEK293 cells, Fluo-4 calcium flux; FDSS; stronger effect = higher value; B-score at 10 µM; hit rate 0.63% among 310,000; AID 588675, 2011;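 active = plate-corrected calcium response at least 3 library SD above typical, normal starting fluorescence, not activating the receptor alone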;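 note: compound read alongside a low EC10 to EC30 dose of BAM8-22 agonist; peak minus trough fluorescence over baseline measured at the second addition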
Target sequence (Q96LB2 whole entry, looked up): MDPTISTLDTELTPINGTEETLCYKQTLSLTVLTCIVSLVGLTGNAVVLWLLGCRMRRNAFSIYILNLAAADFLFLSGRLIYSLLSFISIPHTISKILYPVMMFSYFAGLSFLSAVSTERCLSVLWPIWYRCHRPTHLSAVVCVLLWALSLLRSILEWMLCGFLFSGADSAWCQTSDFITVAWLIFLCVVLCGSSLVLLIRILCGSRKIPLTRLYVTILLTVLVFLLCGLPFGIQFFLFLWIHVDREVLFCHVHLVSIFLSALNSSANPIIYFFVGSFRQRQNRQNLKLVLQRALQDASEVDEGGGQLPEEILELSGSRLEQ
MrgX1 ag: agonists of human MrgX1 receptor, primary screen, HEK293 cells, Fluo-4 calcium flux; Mas-related G-protein coupled receptor member X1 (Homo sapiens), Q96LB2; AID 588627, 2011; B-score at 10 µM; Fluo-4 calcium fluorescence, agonist mode; stronger effect = higher value; hit rate 0.44% among 310,000;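 active = calcium response B-score plate-corrected fluorescence ratio at least 3 library SD, with starting fluorescence B-score inside 5 SD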
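Material: MrgX1-expressing HEK293 cells; input: 15,000 cells per well; doses: test compound given as first of three sequential additions; schedule: overnight plating before 1 h dye loading; technique: Fluo-4 NW calcium-flux fluorescence, kinetic read; evaluation: baseline-normalised fluorescence change ratio, B-scored; control set: plate-wise positive and negative controls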
RGS4 act: RGS4 potentiators or activators, primary screen, cell-based, HEK293 M3R inducible RGS4, calcium flux; carbachol calcium flux Fluo4; stronger effect = lower value; B-score at 10 µM; hit rate 0.92% among 310,000; AID 463111, 2010;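 active = B-score of the integrated calcium signal more than 4 SD below the library mean, with starting fluorescence not abnormally high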;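 note: negative B-score means reduced calcium response which marks RGS4 activation or potentiation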
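Reagent: ECmax carbachol challenge; Test system: M3R-expressing HEK293 line, RGS4 induced by doxycycline; Schedule: overnight RGS4 induction, 30 min dye load 37 °C, 20 min compound RT; Detection: calcium dye Fluo4 fluorescence; Read-out: Agonist-evoked peak-minus-minimum fluorescence over baseline, integrated ratio, B score.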
RGS4 inh: RGS4 inhibitors, primary screen, cell-based, HEK293 M3R inducible RGS4, calcium flux. B-score at 10 µM. hit rate 0.45% among 310,000. Regulator of G-protein signaling 4 (Homo sapiens), P49798. Fluo-4 calcium flux; stronger effect = higher value; triggered by carbachol at its EC20;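 active = B-score, a plate-corrected calcium signal, over three deviations above library mean, with baseline fluorescence within five deviations of library mean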;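 note: RGS4 expression induced by doxycycline in cells with stable M3 receptor; B-score is computed from the integrated fluorescence ratio over baseline after carbachol; higher B-score means a larger calcium signal and so more RGS4 inhibition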
Target sequence (P49798 whole entry, looked up): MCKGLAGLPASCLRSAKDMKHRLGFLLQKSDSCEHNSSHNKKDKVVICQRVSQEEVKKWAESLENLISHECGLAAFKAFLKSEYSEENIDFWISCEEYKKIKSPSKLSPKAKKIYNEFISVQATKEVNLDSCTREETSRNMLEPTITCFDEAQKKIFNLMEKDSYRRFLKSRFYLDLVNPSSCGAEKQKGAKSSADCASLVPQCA
MrgX1 antag: antagonists of human MrgX1 receptor, primary screen, HEK293 cells, Fluo-4 calcium flux | BAM8-22 antagonism; stronger effect = lower value | B-score at 10 µM | hit rate 1.3% among 310,000 | AID 588676, 2011;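 active = calcium-response B-score plate-corrected more than 3 library SD below zero, starting fluorescence within 5 deviations, no agonist response on first addition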;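 note: peak minus trough fluorescence over baseline after final BAM8-22 challenge near maximal dose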
RGS4 act valid: reduced carbachol calcium response, RGS4-induced M3R cells, confirmation, RGS4 activator project, cell-based, HEK293 M3R/RGS4 inducible, calcium flux, duplicate | hit rate 89% among 1,100 | carbachol calcium flux Fluo4 | inhibition, % at 10 µM | AID 602282, 2012 | shares compounds with RGS4 act;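 active = inhibition above 3 SD of the buffer control wells, cut at about 41% in these data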;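 note: signal is the integrated peak-minus-minimum Fluo4 fluorescence over baseline ratio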
M3R Ca counter: activity in cells without induced RGS4 expression; hit rate 82% among 1,100; inhibition, % at 10 µM; HEK293 M3R non-induced RGS4, Fluo4 calcium flux; after carbachol challenge at its EC90; shares compounds with RGS4 act;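 active = inhibition exceeding 3 SD of buffer-only control wells, cut at about 26% in these data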;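 note: percent drop in integrated peak-minus-baseline over baseline Fluo4 ratio after carbachol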
An asterisk follows results filed as active; i = inactive; nt = not tested or not shown.

SMILES	MrgX1 PAM	MrgX1 ag	RGS4 act	RGS4 inh	MrgX1 antag	RGS4 act valid	M3R Ca counter
Brc1cccc(OCCCN2CCCCCC2)c1	i	i	-8.54*	i	i	76.0*	83.8*
COc1ccccc1NC(=O)c1cc(Cl)ccc1NC(=O)c1ccco1	i	i	i	i	i	nt	nt
O=[N+]([O-])c1ccc(S(=O)(=O)Nc2ccc(-c3ccc(N4CCCC4)nn3)cc2)cc1	6.69*	i	i	i	i	nt	nt
CC1=C(C(=O)N2CCCC(N3CCN(c4ccccc4F)CC3)C2)OCCO1 (centres undefined)	i	i	i	i	i	nt	nt
CCOP(=O)(OCC)c1nc(-c2ccc(Br)cc2)oc1N1CCCCC1	i	i	i	i	i	nt	nt
Cc1ccccc1C(=NCCCN(C)C)c1ccccc1C	i	i	-9.35*	i	i	87.5*	55.8*
Cn1c(SCCOc2ccccc2F)nc2ccccc2c1=O	i	i	-7.81*	i	i	92.0*	80.8*
S=C1N(c2ccccc2)C(c2ccc(Br)cc2)N2CCCN12 (centres undefined)	i	i	-10.7*	i	i	94.0*	90.3*
O=S(=O)(NCc1csc(-c2cccs2)n1)c1ccc(Cl)cc1	i	i	i	i	i	nt	nt
COc1cc(C(=O)NC(CCSC)C(=O)OCC(=O)C(C)(C)C)cc(OC)c1OC (centres undefined)	i	i	i	i	i	nt	nt
CCOC(=O)c1cc2c(ccn2C)n1CC(=O)N(Cc1ccccc1)c1ccccc1	i	i	i	i	i	nt	nt
CCC(C)C(NC(=O)C1CCC(C)CC1)C(=O)Nc1ccc(OC)cc1 (centres undefined)	i	i	i	i	i	nt	nt
CCOC(=O)c1sc(NC(=O)c2cccs2)cc1C	i	i	i	i	i	nt	nt
CCCCNC(=S)Nc1ccc(F)cc1	i	i	i	i	i	nt	nt
Cc1cc(/C=C2\C(=N)N3C(SCc4ccccc4)=NSC3=NC2=O)c(C)n1Cc1ccccc1	i	i	i	i	i	nt	nt
Cc1ccc(NC(=O)N2CCCC2C(=O)NCc2ccc(Cl)cc2)cc1 (centres undefined)	i	i	i	i	i	nt	nt
COc1cc(C#N)c(NS(=O)(=O)c2ccc3[nH]c(=O)sc3c2)cc1OC	i	i	i	i	i	nt	nt
CNC(=O)CSc1nnc(-c2ccncc2)n1Cc1ccccc1	i	i	i	i	i	nt	nt
CCN(CC)CCOC(=O)C1(c2ccccc2)CCCC1	i	i	-9.12*	i	i	94.0*	92.8*
CCOC(=O)N1CCC(N2CCCC(C(=O)c3cc(C)c(OC)c(C)c3)C2)CC1 (centres undefined)	i	i	-8.1*	i	i	79.0*	35.3*
COc1cc(-c2cc(=O)c3c(O)c(OC)c(OC)cc3o2)cc(OC)c1O	i	i	-8.28*	i	i	0.0	0.0
Cc1cc(=O)n(C(NC(=O)c2ccccc2)C(=O)c2ccccc2)cn1 (centres undefined)	i	i	-9.25*	i	i	0.0	0.0
COc1ccc(N2C(=O)CSC23C(=O)N2CCCc4cccc3c42)cc1 (centres undefined)	i	i	-8.35*	i	i	92.0*	89.3*
CCC(C)(C)c1ccc(OCC(=O)Nc2ccncc2)cc1	i	i	i	i	i	nt	nt
CCN(CC)CCCN(C(=O)c1cccs1)c1nc(-c2ccc(OC)cc2)cs1	i	i	-11.2*	i	i	90.5*	30.8*
SMILES	MrgX1 PAM	MrgX1 ag	RGS4 act	RGS4 inh	MrgX1 antag	RGS4 act valid	M3R Ca counter
CCN(CC)CCC#CC(O)(c1ccccc1)C1CCCCC1 (centres undefined)	i	i	-8.57*	i	i	91.0*	93.3*
CCOc1cc(/C=C2\SC(=S)N(NS(=O)(=O)c3ccccc3)C2=O)ccc1O	i	34.4*	i	i	i	nt	nt
Cc1nn2c3c(cnc2c1-c1ccccc1)C(=O)CC(c1ccco1)C3 (centres undefined)	i	i	i	i	i	nt	nt
O=C(N/N=C/c1ccc(O)cc1)c1ccc(COc2cc(Cl)ccc2Cl)o1	i	i	i	i	-5.24*	nt	nt
O=S(=O)(Nc1cccc2ccccc12)c1cccs1	i	i	i	i	i	nt	nt
CCOC(=O)c1sc(NC(=O)CSc2nnc(-c3ccco3)n2CC)c(C(=O)OCC)c1C	i	i	-18.3*	i	i	92.0*	91.3*
COc1ccc(CCNC(=O)C2CCN(S(=O)(=O)c3ccc(C)cc3)CC2)cc1	i	i	i	i	i	nt	nt
CCOC(=O)c1nnn(-c2nonc2-n2cccc2)c1CN1CCC(C)CC1	i	i	-8.02*	i	i	71.5*	0.0
COc1cccc([C@@H]2CC=C(C(=O)O)[C@H](c3ccc(Cl)cc3)N2S(=O)(=O)c2ccc(C)cc2)c1	i	i	nt	nt	i	nt	nt
O=C(Nc1ccc(Cl)c(Cl)c1)Nc1cc(S(=O)(=O)N2CCOCC2)ccc1N1CCCC1	i	i	-9.15*	i	i	72.5*	27.3*
Cc1ccc(-c2nc(CSCC(=O)N3CCCC3)c(C)o2)cc1	i	i	i	i	i	nt	nt
COc1ccc(C(=O)C2CCCN(C3Cc4ccccc4C3)C2)cc1OC (centres undefined)	i	i	-8.61*	i	i	86.0*	45.8*
Cc1cc2c(cc1C)NC(c1c(C)n(C)n(-c3ccccc3)c1=O)C1=C(CC(C)(C)CC1=O)N2 (centres undefined)	i	i	-10.9*	i	i	71.0*	62.3*

Screens as filed in PubChem BioAssay.
